Data: ChEMBL document CHEMBL1130387, “Design of a potent combined pseudopeptide endothelin-A/endothelin-B receptor antagonist, Ac-DBhg16-Leu-Asp-Ile-[NMe]Ile-Trp21 (PD 156252): examination of its pharmacokinetic and spectral properties” (J Med Chem, 1997)
Numbered stars: 1 amine (or outer) side, 2 acyl side, 3 side chain; on linkers, the order of the positions; unused ones are H or OH. Square brackets hold non-standard residues; d marks the D form. Peptide text beside a SMILES is read from it. dGly(5-dibenzosuberyl) = N[C@@H](C(=O)O)C1c2ccccc2CCc2ccccc21; X2 = O=C([C@@H](N[*:1])C1c2ccccc2CCc2ccccc21)[*:2]; NMeDip = CN[C@H](C(=O)O)C(c1ccccc1)c1ccccc1; NMeW = CN[C@@H](Cc1c[nH]c2ccccc12)C(=O)O; Dip = N[C@H](C(=O)O)C(c1ccccc1)c1ccccc1; NMeI = CC[C@H](C)[C@H](NC)C(=O)O; NMeD = CN[C@@H](CC(=O)O)C(=O)O

Tests used:
[1] = Stability in rat intestinal perfusate; assay type: ADME
Procedure, shortened: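 Stability measured by incubation in rat intestinal perfusate in vitro. Values are the mean of at least three determinations ± SEM from two perfusate preparations. Perfusate leucine aminopeptidase activity was 0.05–0.32 nkat/mL. Degradation was also checked with a potato tuber carboxypeptidase inhibitor added.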

[2] = organism: Oryctolagus cuniculus; test: Ability to antagonize endothelin -1 (ET-1) stimulated vasoconstriction in vitro in rabbit femoral artery; assay type: functional; conditions: read-out: pA2 (converted)
[3] = target: T1, Endothelin receptor type B (Rattus norvegicus, UniProt P21451); test: Inhibition of binding to Endothelin B receptor of rat cerebellar membranes.; assay type: cell membranes, Membrane
T1 sequence (P21451 whole entry): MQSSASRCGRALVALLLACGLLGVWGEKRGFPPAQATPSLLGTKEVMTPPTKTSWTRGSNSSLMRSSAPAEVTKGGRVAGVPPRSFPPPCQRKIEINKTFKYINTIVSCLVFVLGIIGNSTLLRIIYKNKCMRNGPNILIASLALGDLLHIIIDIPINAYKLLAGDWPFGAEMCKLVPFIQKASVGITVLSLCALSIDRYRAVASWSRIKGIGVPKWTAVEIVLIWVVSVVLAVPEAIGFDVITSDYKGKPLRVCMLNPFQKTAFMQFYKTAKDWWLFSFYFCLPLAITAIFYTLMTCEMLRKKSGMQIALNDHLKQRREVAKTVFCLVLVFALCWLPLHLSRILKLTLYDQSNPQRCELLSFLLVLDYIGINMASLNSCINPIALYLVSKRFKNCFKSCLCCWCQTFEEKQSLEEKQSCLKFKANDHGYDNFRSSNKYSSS
Procedure, shortened: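 Competition binding assays: ETA on rabbit renal vascular smooth muscle cells, ETB on rat cerebellar membranes. Each IC50 comes from a single competition experiment with points measured in duplicate. Where more than one IC50 was determined, values are given as mean ± SEM.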

[4] = system: Caco-2; test: Permeability in Caco-2 Cell monolayers for the compound; assay type: functional, cell-based; conditions: Homo sapiens
Procedure, shortened: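 Transport measured across Caco-2 monolayers (human colon adenocarcinoma line that differentiates to an enterocyte-like phenotype). Each value is the mean of three to five cell monolayers, with standard errors.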

[5] = organism: Oryctolagus cuniculus; test: Ability to antagonize […] SRTX-6c stimulated vasoconstriction in vitro in rabbit pulmonary artery; assay type: functional; conditions: read-out: pA2 (converted)

Work on CC[C@H](C)[C@H](NC(=O)[C@H](CC(=O)O)NC(=O)[C@H](CC(C)C)NC(=O)[C@H](NC(C)=O)C1c2ccccc2CCc2ccccc21)C(=O)N(C)[C@H](C(=O)N[C@@H](Cc1c[nH]c2ccccc12)C(=O)O)[C@@H](C)CC yielded a half-life [1] of 8.97 h and a Kb [2] of 50.1 nM.
Work on CC[C@H](C)[C@H](NC(=O)[C@H](CC(=O)O)NC(=O)[C@H](CC(C)C)N(C)C(=O)[C@H](NC(C)=O)C(c1ccccc1)c1ccccc1)C(=O)N[C@H](C(=O)N[C@@H](Cc1c[nH]c2ccccc12)C(=O)O)[C@@H](C)CC yielded an IC50 [3] of 600 nM.
With CC[C@H](C)[C@H](NC(=O)[C@@H](NC(=O)[C@H](CC(=O)O)NC(=O)[C@H](CC(C)C)NC(=O)[C@H](NC(C)=O)C(c1ccccc1)c1ccccc1)[C@@H](C)CC)C(=O)CNC(=O)[C@@H](N)Cc1c[nH]c2ccccc12 the IC50 [3] was > 250 nM.
For CC[C@@H](C)[C@H](C(=O)N[C@@H](Cc1c[nH]c2ccccc12)C(=O)O)N(C)C(=O)[C@@H](NC(=O)[C@@H](CC(=O)O)NC(=O)[C@H](CC(C)C)NC(=O)[C@H](NC(C)=O)C1c2ccccc2CCc2ccccc21)[C@@H](C)CC, the Permeability (10e4*cm min-1) [4] was 6.3.
Work on CC[C@H](C)[C@H](NC(=O)[C@H](CC(=O)O)NC(=O)[C@H](CC(C)C)NC(=O)[C@@H](NC(C)=O)C(c1ccccc1)c1ccccc1)C(=O)N[C@H](C(=O)N[C@@H](Cc1c[nH]c2ccccc12)C(=O)O)[C@@H](C)CC (Ac-[Dip]LDIIW-OH) yielded a half-life [1] of 0.302 h, a Permeability (10e4*cm min-1) [4] of 2 and a Kb [2] of 251 nM. For the same molecule, the Kb [5] was 501 nM.
CC[C@H](C)[C@H](NC(=O)[C@H](CC(=O)O)NC(=O)[C@H](CC(C)C)NC(=O)[C@@H](NC(C)=O)C(c1ccccc1)c1ccccc1)C(=O)N[C@H](C(=O)N(C)[C@@H](Cc1c[nH]c2ccccc12)C(=O)O)[C@@H](C)CC (Ac-[Dip]LDII[NMeW]-OH) showed an IC50 [3] of 11000 nM.
With CC[C@H](C)[C@H](NC(=O)[C@H](CC(=O)O)NC(=O)[C@H](CC(C)C)NC(=O)[C@@H](NC(C)=O)C(c1ccccc1)c1ccccc1)C(=O)N(C)[C@H](C(=O)N[C@@H](Cc1c[nH]c2ccccc12)C(=O)O)[C@@H](C)CC (Ac-[Dip]LDI[NMeI]W-OH) the half-life [1] was 14.6 h, the Permeability (10e4*cm min-1) [4] was 2 and the IC50 [3] was 80 nM.
For CC[C@H](C)[C@H](NC(=O)[C@H]([C@@H](C)CC)N(C)C(=O)[C@H](CC(=O)O)NC(=O)[C@H](CC(C)C)NC(=O)[C@@H](NC(C)=O)C(c1ccccc1)c1ccccc1)C(=O)N[C@@H](Cc1c[nH]c2ccccc12)C(=O)O (Ac-[Dip]LD[NMeI]IW-OH), the IC50 [3] was > 1000 nM.
CC[C@H](C)[C@H](NC(=O)[C@@H](NC(=O)[C@H](CC(=O)O)N(C)C(=O)[C@H](CC(C)C)NC(=O)[C@@H](NC(C)=O)C(c1ccccc1)c1ccccc1)[C@@H](C)CC)C(=O)N[C@@H](Cc1c[nH]c2ccccc12)C(=O)O (Ac-[Dip]L[NMeD]IIW-OH) gave an IC50 [3] of 1500 nM.
Molecule CC[C@H](C)[C@H](NC(=O)[C@H](CC(=O)O)NC(=O)[C@H](CC(C)C)NC(=O)[C@H](C(c1ccccc1)c1ccccc1)N(C)C(C)=O)C(=O)N[C@H](C(=O)N[C@@H](Cc1c[nH]c2ccccc12)C(=O)O)[C@@H](C)CC (Ac-[NMeDip]LDIIW-OH) has an IC50 [3] of 8000 nM.
Work on CC[C@H](C)[C@H](NC(=O)[C@H](CC(=O)O)NC(=O)[C@H](CC(C)C)NC(=O)[C@@H](NC(C)=O)C1c2ccccc2CCc2ccccc21)C(=O)N[C@H](C(=O)N[C@@H](Cc1c[nH]c2ccccc12)C(=O)O)[C@@H](C)CC (Ac-[X2]LDIIW-OH) yielded a Permeability (10e4*cm min-1) [4] of 4.7.
Molecule CC[C@H](C)[C@H](NC(=O)[C@H](CC(=O)O)NC(=O)[C@H](CC(C)C)NC(=O)[C@H](NC(C)=O)C1c2ccccc2CCc2ccccc21)C(=O)N[C@H](C(=O)N[C@@H](Cc1c[nH]c2ccccc12)C(=O)O)[C@@H](C)CC (Ac-[dGly(5-dibenzosuberyl)]LDIIW-OH) has a half-life [1] of 0.177 h, a Kb [2] of 158 nM and a Kb [5] of 100 nM.
